Common to all, as to assay type: functional, organism-based
Test [1] relates to Cryptococcus neoformans. Kind of test: Antifungal activity against Cryptococcus neoformans ATCC 90113 by modified NCCLS method. A digest of the protocol:
(§1)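 Broth microdilution following a modified NCCLS method. The inoculum was a subculture diluted in its incubation broth. Compounds were dissolved in DMSO, serially diluted in normal saline and tested in duplicate, at final concentrations starting at 50 µg/mL. Amphotericin B served as positive control, with media-only blanks. Turbidity was read at 630 nm before and after incubation. Percent growth was plotted against concentration to give IC50/MIC.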

Test [2] concerns Candida albicans. Kind of test: Antifungal activity against Candida albicans ATCC 90028 at 50 ug/mL by modified NCCLS method. A digest of the protocol: as §1
Test [3] has as its system Cryptococcus neoformans. Kind of test: Antifungal activity against Cryptococcus neoformans ATCC 90113 at 50 ug/mL by modified NCCLS method. A digest of the protocol: as §1
Test [4] has as its system Candida albicans. As to the kind of experiment: Antifungal activity against Candida albicans ATCC 90028 by modified NCCLS method. A digest of the protocol: as §1

≈ marks a conversion by molar mass, not a printed value. Calls of active or inactive are those of the source.

In the case of `C=C1[C@@H](OCCO)O[C@@H]2O[C@]3(C)CC[C@H]4[C@H](C)CC[C@@H]1[C@@]24OO3`, in the test with Cryptococcus neoformans [1], half-maximal inhibition (IC50) was put at 3 mg/L (≈ 9.19 µM). Besides, the result in the test on Candida albicans [2] and in the test with Cryptococcus neoformans [3] was inactive.

For the molecule `C[C@H]1[C@@H](O[C@H]2CC[C@H](O)CC2)O[C@@H]2O[C@]3(C)CC[C@H]4[C@H](C)CC[C@@H]1[C@@]24OO3`, the IC50 (commonly the concentration that inhibits the measured activity by half) with Cryptococcus neoformans [1] turned out to be 1 mg/L (≈ 2.61 µM). In addition, the outcome in the test on Candida albicans [2] and with Cryptococcus neoformans [3] was inactive.

`C[C@@H]1[C@H](O)[C@@H](C)/C=C/C=C/C=C/C=C/C=C/C=C/C=C/[C@H](O[C@@H]2O[C@H](C)[C@@H](O)[C@H](N)[C@@H]2O)C[C@@H]2O[C@](O)(C[C@@H](O)C[C@@H](O)[C@H](O)CC[C@@H](O)C[C@@H](O)CC(=O)O[C@H]1C)C[C@H](O)[C@H]2C(=O)O` [AMPHOTERICIN B]: the 50% inhibitory concentration (IC50) with Candida albicans [4] is 0.1 mg/L (≈ 0.108 µM); in the test on Cryptococcus neoformans [1] it was 0.35 mg/L (≈ 0.379 µM). Also, the values for the minimal inhibitory concentration (MIC) against Candida albicans [4] and in the test with Cryptococcus neoformans [1] were 0.15 mg/L (≈ 0.162 µM) and 0.625 mg/L (≈ 0.676 µM), respectively.

As for `CC1=CO[C@@H]2O[C@]3(C)CC[C@H]4[C@H](C)CC[C@@H]1[C@@]24OO3` [ANHYDRODIHYDROARTEMISININ], in the test on Candida albicans [4], the concentration for half-maximal inhibition (IC50) came out at 7 mg/L (≈ 26.3 µM) and the MIC (commonly the smallest concentration in the dilution series that meets the test's criterion for growth inhibition) turned out to be 50 mg/L (≈ 188 µM). In the test with Cryptococcus neoformans [1], this molecule had an IC50 of 0.045 mg/L (≈ 0.169 µM) and a minimum inhibitory concentration (MIC) of 0.195 mg/L (≈ 0.732 µM).

On to `C[C@H]1[C@@H](Oc2ccc(O)cc2)O[C@@H]2O[C@]3(C)CC[C@H]4[C@H](C)CC[C@@H]1[C@@]24OO3`, for which the half-maximal inhibitory concentration (IC50) in the test on Cryptococcus neoformans [1] was 0.087 mg/L (≈ 0.231 µM). Also, the outcome with Candida albicans [2] and in the test on Cryptococcus neoformans [3] was inactive.

On to `C[C@H]1[C@@H](O)O[C@@H]2OC3(C)CC[C@H]4[C@H](C)CC[C@@H]1[C@@]24OO3` (single isomer, unassigned) [ARTENIMOL], for which the concentration for half-maximal inhibition (IC50) was 9 mg/L (≈ 31.7 µM) in the test with Candida albicans [4] and 0.09 mg/L (≈ 0.317 µM) in the test on Cryptococcus neoformans [1]. For the same molecule, in the test with Cryptococcus neoformans [1], the minimum inhibitory concentration (MIC) turned out to be 12.5 mg/L (≈ 44 µM). In addition, in the test on Candida albicans [2], the result was inactive.

As for `CO[C@@H]1O[C@@H]2O[C@]3(C)CC[C@H]4[C@H](C)CC[C@@H]([C@H]1C)[C@@]24OO3`, the concentration for half-maximal inhibition (IC50) in the test with Cryptococcus neoformans [1] was found to be 1.5 mg/L (≈ 5.03 µM). Besides, the outcome with Candida albicans [2] and in the test with Cryptococcus neoformans [3] was inactive.

Consider `C[C@H]1[C@@H](O[C@H]2CC[C@@H](O)CC2)O[C@@H]2O[C@]3(C)CC[C@H]4[C@H](C)CC[C@@H]1[C@@]24OO3`, for which the midpoint of inhibition in the test on Cryptococcus neoformans [1], the IC50, lay at 0.9 mg/L (≈ 2.35 µM). Besides, the result with Candida albicans [2] and in the test on Cryptococcus neoformans [3] was inactive.

In the test with Cryptococcus neoformans [1], `C=C1C(=O)O[C@@H]2OC3(C)CC[C@H]4[C@H](C)CC[C@@H]1[C@@]24OO3` (single isomer, unassigned) [ARTEMISITENE] had an IC50 of 0.045 mg/L (≈ 0.161 µM). In addition, the result in the test with Candida albicans [2] and with Cryptococcus neoformans [3] was inactive.

Take `CCO[C@@H]1O[C@@H]2O[C@]3(C)CC[C@H]4[C@H](C)CC[C@@H]([C@H]1C)[C@@]24OO3` [ALPHA-ARTEETHER]: the half-inhibitory concentration (IC50) in the test on Candida albicans [4] was found to be 3 mg/L (≈ 9.6 µM). In the test on Cryptococcus neoformans [1], this molecule had a half-inhibitory concentration (IC50) of 0.045 mg/L (≈ 0.144 µM) and an MIC of 1.56 mg/L (≈ 4.99 µM). Moreover, in the test on Candida albicans [2], the result was inactive.

Regarding `C[C@H]1[C@@H](OCCCCO)O[C@@H]2O[C@]3(C)CC[C@H]4[C@H](C)CC[C@@H]1[C@@]24OO3`, in the test with Cryptococcus neoformans [1], the IC50 was determined as 0.6 mg/L (≈ 1.68 µM). For the same molecule, the result in the test with Candida albicans [2] and in the test on Cryptococcus neoformans [3] was inactive.

As to `C[C@@H]1CC[C@H]2[C@@H](C)C(=O)O[C@@H]3O[C@@]4(C)CC[C@@H]1[C@]32OO4` [ARTEMISININ], the IC50 in the test with Candida albicans [4] is 8 mg/L (≈ 28.3 µM); in the test with Cryptococcus neoformans [1], 2 mg/L (≈ 7.08 µM). Besides, the minimal inhibitory concentration (MIC) against Candida albicans [4] and with Cryptococcus neoformans [1] was 50 mg/L (≈ 177 µM) in each case.

With `C[C@H]1[C@@H](Oc2ccc(S)cc2)O[C@@H]2O[C@]3(C)CC[C@H]4[C@H](C)CC[C@@H]1[C@@]24OO3`, half-maximal inhibition with Cryptococcus neoformans [1] (IC50) was put at 0.31 mg/L (≈ 0.79 µM). For the same molecule, the result with Candida albicans [2] and in the test on Cryptococcus neoformans [3] was inactive.

Regarding `CO[C@H]1O[C@@H]2OC3(C)CC[C@H]4[C@H](C)CC[C@@H]([C@H]1C)[C@@]24OO3` (single isomer, unassigned) [ARTEMETHER], in the test with Cryptococcus neoformans [1], the concentration for half-maximal inhibition (IC50) is 0.6 mg/L (≈ 2.01 µM) and the MIC stood at 25 mg/L (≈ 83.8 µM). Moreover, the outcome in the test with Candida albicans [2] was inactive.

Consider `CCO[C@H]1O[C@@H]2O[C@@]3(C)CC[C@H]4[C@H](C)CC[C@@H]([C@H]1C)[C@@]24OO3` [ARTEMOTIL], for which the results for the half-maximal inhibitory concentration (IC50) with Candida albicans [4] and in the test with Cryptococcus neoformans [1] were 15 mg/L (≈ 48 µM) and 0.085 mg/L (≈ 0.272 µM), respectively. For the same molecule, the minimal inhibitory concentration (MIC) against Candida albicans [4] turned out to be 50 mg/L (≈ 160 µM); against Cryptococcus neoformans [1], 3.13 mg/L (≈ 10 µM).

For the molecule `CC1=CO[C@@H]2O[C@]3(C)CC[C@H]4[C@H](C)CC[C@@H]1[C@@]24O3`, the IC50 in the test on Candida albicans [4] is 30 mg/L (≈ 120 µM); in the test on Cryptococcus neoformans [1], 6 mg/L (≈ 24 µM). Besides, the outcome with Candida albicans [2] and in the test with Cryptococcus neoformans [3] was inactive.

For the origin of these results see ChEMBL document CHEMBL1141787, “Antifungal activity of artemisinin derivatives” (J Nat Prod, 2005).
